In PMC3313684 (Journal of Natural Products, 2012):
≈ marks a conversion by molar mass, not a printed value. Like-named read-outs stand apart in the source and are kept apart here.

Experiments:
Micrococcus luteus [1] = conditions: previously shown; cited from earlier work
Neisseria gonorrhoeae [2] = conditions: previously shown; cited from earlier work
[3] = test system: human umbilical vein endothelial cells (HUVEC); assay: HUVEC Matrigel cord formation assay; type: cell-based; conditions: 0.001 μg/mL, 24 h
Micrococcus luteus [4] = assay: Antimicrobial susceptibility, Micrococcus luteus; type: cell-based; conditions: read-out: MIC Micrococcus luteus
Summary of the method: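 Broth microdilution susceptibility to an established standard for aerobic bacteria, strain Presque Isle 456. Test compound was reconstituted in a small volume of sterile DMSO and diluted in medium just before the assay. MIC was the lowest concentration that stopped all visible growth (optically clear). Assays were repeated on separate days.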

SW1736 cells = assay: Anaplastic thyroid carcinoma cell line inhibition, SW1736; type: cell-based, human
tubulin = assay: Inhibition of [3H]colchicine binding to tubulin; conditions: 10 μM compound, 1.0 μM tubulin, 5.0 μM [3H]colchicine
KAT-4 cells = assay: Anaplastic thyroid carcinoma cell line inhibition, KAT-4; type: cell-based, human; conditions: for GI50: Homo sapiens, KAT-4, read-out: KAT-4 GI50
Summary of the method: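 Growth inhibition by the NCI sulforhodamine B method. Cells were plated in RPMI1640 with 5% fetal bovine serum and grown 24 h. Serial dilutions of test compound were then added for 48 h. Plates were fixed with trichloroacetic acid, stained with sulforhodamine B and read by plate reader. GI50 is the concentration giving a 50% drop in net protein increase, calculated from optical density data.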

Neisseria gonorrhoeae [5] = assay: Antimicrobial susceptibility, Neisseria gonorrhoeae; type: cell-based; conditions: for MIC: Neisseria gonorrhoeae, read-out: MIC Neisseria gonorrhoeae; for MIC Neisseria gonorrhoeae: broth microdilution
Summary of the method: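 Neisseria gonorrhoeae ATCC 49226 tested by broth microdilution following standard bacterial dilution guidelines. MIC taken as the lowest concentration inhibiting all visible growth (optically clear). Assays repeated on separate days.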

COc1ccc(/C=C\c2cc(OC)c(OC)c(OC)c2)cc1O [1a, combretastatin A-4]
MIC Micrococcus luteus (Micrococcus luteus [1]): 25-100 μg/disk
MIC Neisseria gonorrhoeae (Neisseria gonorrhoeae [2]): 25-100 μg/disk

COc1ccc(/C=C\c2cc(OC)c(OC)c(OC)c2)cc1OP(=O)([O-])[O-].[Na+].[Na+] [1b, fosbretabulin]
MIC Micrococcus luteus (Micrococcus luteus [1]): 25-100 μg/disk
MIC Neisseria gonorrhoeae (Neisseria gonorrhoeae [2]): 25-100 μg/disk

COc1ccc(/C=C\c2cc(I)c(OC)c(OC)c2)cc1O [9a, 3-Iodo-4,4′,5-trimethoxy-3′-hydroxy-Z-stilbene]
cord lengths and junction numbers [3]: markedly reduced
MIC (Micrococcus luteus [4]): 2 to 4 µg/mL (≈ 4.85 to 9.7 µM)
times less active against the SW1736 line than against KAT-4 (SW1736 cells): 100 ×
inhibition of colchicine binding to tubulin, % inhibition ± SD (tubulin): 100 ± 0.8%

COc1ccc(/C=C\c2cc(I)c(OC)c(I)c2)cc1O [9c, 3,5-Diiodo-4,4′-dimethoxy-3′-hydroxy-Z-stilbene]
GI50 (KAT-4 cells): 0.039 to 0.063 µg/mL (≈ 0.0768 to 0.124 µM)
cord lengths and junction numbers [3]: markedly reduced
MIC (Micrococcus luteus [4]): 4 to 16 µg/mL (≈ 7.87 to 31.5 µM)
times less active against the SW1736 line than against KAT-4 (SW1736 cells): 100 ×
inhibition of colchicine binding to tubulin, % inhibition ± SD (tubulin): 100 ± 0.3%

COc1ccc(/C=C\c2cc(I)c(OC)c(OC)c2)cc1OP(=O)([O-])[O-].[K+].[K+] [11a, Potassium 3-Iodo-4,4′,5-trimethoxy-Z-stilbene 3′-O-phosphate]
GI50 (KAT-4 cells): 0.37 to 0.43 µg/mL

COc1ccc(/C=C\c2cc(I)c(OC)c(I)c2)cc1OP(=O)([O-])[O-].[K+].[K+] [12a, Potassium 3,5-Diiodo-4,4′dimethoxy-Z-stilbene 3′-O-phosphate]
GI50 (KAT-4 cells): 0.38 to 0.44 µg/mL
times less inhibitory than the phenols 9a and 9c (KAT-4 cells; KAT-4): 10 ×
MIC (Neisseria gonorrhoeae [5]): 0.5 to 4 µg/mL

COc1ccc(/C=C\c2cc(I)c(OC)c(I)c2)cc1OP(=O)([O-])[O-].[Na+].[Na+] [12b, Sodium 3,5-Diiodo-4,4′-dimethoxy-Z-stilbene 3′-O-phosphate]
MIC (Neisseria gonorrhoeae [5]): 32 to 64 µg/mL

COc1ccc(/C=C\c2cc(I)c(OC)c(I)c2)cc1OP(=O)([O-])[O-].[Li+].[Li+] [12c, Lithium 3,5-Diiodo-4,4′-dimethoxy-Z-stilbene 3′-O-phosphate]
MIC (Neisseria gonorrhoeae [5]): 0.5 to 2 µg/mL

C1COCCN1.COc1ccc(/C=C\c2cc(I)c(OC)c(I)c2)cc1OP(=O)(O)O [12d, Morpholine 3,5-Diiodo-4,4′-dimethoxy-Z-stilbene 3′-O-phosphate]
MIC Neisseria gonorrhoeae (Neisseria gonorrhoeae [5]): < 0.5 µg/mL

Glycine-OMe 3,5-Diiodo-4,4′-dimethoxy-Z-stilbene 3′-O-phosphate [12f]
MIC Neisseria gonorrhoeae (Neisseria gonorrhoeae [5]): <0.5 to 1 µg/mL

Morpholine 3-Iodo-4,4′,5-trimethoxy-Z-stilbene 3′-O-phosphate [11d]
MIC Neisseria gonorrhoeae (Neisseria gonorrhoeae [5]): 16 to 32 µg/mL

Piperdine 3,5-Diiodo-4,4′-dimethoxy-Z-stilbene 3′-O-phosphate [12e]
MIC Neisseria gonorrhoeae (Neisseria gonorrhoeae [5]): < 0.5 µg/mL

Tris 3,5-Diiodo-4,4′dimethoxy-Z-stilbene 3′-O-phosphate [12h]
MIC Neisseria gonorrhoeae (Neisseria gonorrhoeae [5]): <0.5 to 2 µg/mL

Tris 3-Iodo-4,4′,5-trimethoxy-Z-stilbene 3′-O-phosphate [11h]
MIC Neisseria gonorrhoeae (Neisseria gonorrhoeae [5]): 32 to 64 µg/mL

Tryptophan-OMe 3,5-Diiodo-4,4′-dimethoxy-Z-stilbene 3′-O-phosphate [12g]
MIC Neisseria gonorrhoeae (Neisseria gonorrhoeae [5]): < 0.5 µg/mL

Tryptophan-OMe 3-Iodo-4,4′,5-trimethoxy-Z-stilbene 3′-O-phosphate [11g]
MIC Neisseria gonorrhoeae (Neisseria gonorrhoeae [5]): 4 to 8 µg/mL
